Data published in paper PMC11413667 (Acta Pharmaceutica Sinica. B, 2024).

How the values were obtained:
[1] = tested on: 4T1 cells; assay: MTT cytotoxicity; type: cell-based, mouse; conditions: increasing dosage, n = 4
In short: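 4T1 cells, cultured in DMEM with 10% FBS and 1% pen-strep at 37 °C, 5% CO2, were seeded overnight until adherent. They were then exposed to a concentration series of test compound. Light groups received 638 nm, 29.8 mW/cm2 for 12 min. Viability was measured by standard MTT relative to untreated cells, n = 4, mean ± SD.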

[2] = tested on: 4T1 cells; assay: Annexin V-FITC/PI flow cytometry; type: cell-based, mouse; conditions: upon light
In short: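 Mouse 4T1 cells, grown in DMEM with 10% FBS and 1% pen-strep at 37 °C, 5% CO2, were exposed to test compound at one fixed concentration for 6 h in the dark. Cells were then irradiated (638 nm, 29.8 mW/cm2, 15 min) or left unirradiated, and stained with Annexin V-FITC and PI for 15 min. Apoptotic and necrotic fractions were read by flow cytometry.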

[3] = tested on: 4T1 tumor; conditions: i.v., PT 20 mg/kg, PTI 25 mg/kg, 0.5-12 h

Compound | Cytotoxicity (MTT), ICG-001 alone [1] | Cells in apoptosis or necrosis state [2] | Tumor accumulation (fluorescence imaging) [3]
O=C1[C@H](Cc2ccc(O)cc2)N2C(=O)CCN(C(=O)NCc3ccccc3)[C@H]2CN1Cc1cccc2ccccc12 [ICG-001] | could hardly retard the cell expansion | – | –
Palmitic-K(PpIX)-HAIYPRH [PT] | – | less than a quarter | weaker tumor accumulation than PTI
